Measured values taken from article PMC3988263 (European journal of pharmacology, 2011).

Assays:
[1] = test system: mouse liver microsomes (cytochrome P450, harmaline O-demethylation); assay: Harmaline O-demethylation to harmalol in mouse liver microsomes; type: in vitro ADME
[2] = test system: mice (sedation or ataxia); assay: Gross observation in open fields; type: in vivo, mouse; details: doses below 200 mg/kg
[3] = test system: mice (retention time on inverted wire grid); assay: Inverted grid test of behavioral toxicity; type: in vivo, mouse
[4] = test system: high voltage calcium channels; details: at 100 µM; ref Huang et al., 2004; Li et al., 2005; cited from earlier work
[5] = test system: CYP3A (mouse liver microsomes)
human CYP2D6 = details: ref Bui et al., 2008; cited from earlier work
pentylenetetrazol model = details: ref Handforth et al., 2010; cited from earlier work
human recombinant CYP3A4 = details: ref Bui et al., 2008; cited from earlier work
[6] = test system: GABAA receptor α1-null mice (tremor); assay: Tremor measurement in the GABAA receptor α1-null model; type: in vivo, mouse; details: for tremor reduction compared to baseline: 20 mg/kg i.p., 30 min after drug, tail suspension
[7] = test system: harmaline-induced tremor in ICR mice; assay: Tremor measurement in the harmaline model; type: in vivo, mouse; details: harmaline 20 mg/kg
In short: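 Male ICR mice (20–24 g) sat on a motion-sensing platform; 20 min baseline, then harmaline 20 mg/kg, then test compound or saline vehicle 15 min later (time 0); 100 min recording; 5–6 mice/group. Read-out was 10–16 Hz motion power as % of 0–33 Hz power over 20–60 and 60–100 min. Reduction = 100×(1−[(DT−DB)/(mean VT−mean VB)]) versus vehicle group; repeated-measures ANOVA.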

[8] = test system: mice (sedation/motor function); assay: Horizontal wire test of behavioral toxicity; type: in vivo, mouse
[9] = test system: cytochrome P450 (harmaline O-demethylation to harmalol); assay: Harmaline O-demethylation to harmalol in mouse liver microsomes; type: in vitro ADME; details: mouse, mouse liver microsomes, pH 7.5, probe harmaline (10 µM)
[10] = ref Ertel and Clozel, 1997; cited from earlier work
blood pressure = details: ref Dogrul et al., 2003; cited from earlier work
[11] = 12.5 mg/kg i.p., 20–60 min post-drug
[12] = 12.5 mg/kg i.p., 60–100 min post-drug

CC(C)[C@H]1c2ccc(F)cc2CC[C@@]1(CCN(C)CCCc1nc2ccccc2[nH]1)OC(=O)C1CC1.Cl.Cl [NNC 55-0396, (1S,2S)-2-(2-(N-[(3-benzimidazol-2-yl)propyl]-N-methylamino)ethyl)-6-fluoro-1,2,3,4-tetrahydro-1-isopropyl-2-naphtyl cyclopropanecarboxylate dihydrochloride]
Ki [1]: 950 nM
Ki for harmaline O-demethylation relative to mibefradil [1]: approximately three-fold higher
O-demethylation of harmaline, percentage of normal (mean ± S.D.) ([1]; drug 100 nM, 10 µM harmaline, mouse liver microsomes): 103.7 ± 12.8%
O-demethylation of harmaline, percent of normal (mean ± S.D.) ([1]; drug 10 µM, 10 µM harmaline, mouse liver microsomes): 46.6 ± 5.3%
gross observations in open fields: sedation or ataxia [2]: did not reveal sedation or ataxia
appearance (sedation) of drug/harmaline mice ([3]; drug 20 mg/kg i.p. then harmaline 20 mg/kg s.c.): did not appear sedated
retention on the inverted grid compared with vehicle/harmaline mice ([3]; mouse, in vivo): better than vehicle/harmaline mice
effect against high voltage calcium channels [4]: no effect
Ki [5]: 710 nM
Ki for testosterone 6-β-hydroxylation relative to mibefradil [5]: over five-fold higher
Ki for human CYP2D6 relative to mibefradil (human CYP2D6): one-fourth that of mibefradil
anti-seizure efficacy (pentylenetetrazol model): anti-seizure efficacy
fold higher Ki than mibefradil (human recombinant CYP3A4): 9 fold
tremor reduction compared to baseline [6]: 49.2%
effect on the tremor motion power peak ([6]; 40 mg/kg i.p., individual α1-null mouse, retest 30 min later): suppressed the tremor motion power peak
tremor generation reduced compared to the vehicle group [7, 11]: 48.5 ± 12.4%
tremor generation reduced compared to the vehicle group [7, 12]: 48.9 ± 13.6%
tremor generation reduced compared to the vehicle group ([7]; 20 mg/kg i.p., 20–60 min post-drug): 73.6 ± 20.1%
tremor generation reduced compared to the vehicle group ([7]; 20 mg/kg i.p., 60–100 min post-drug): 85.1 ± 29.1%
dose at which 3/6 failed the horizontal wire test ([8]; mouse, in vivo, ip): 300 mg/kg
maximal dose at which 6/6 mice passed the horizontal wire test ([8]; mouse, in vivo, ip): 200 mg/kg

COc1ccc2c3c([nH]c2c1)C(C)=NCC3 [harmaline]
retention time on the wire grid compared with vehicle/vehicle controls ([3]; vehicle-pre-treated mice, harmaline 20 mg/kg s.c., test 30 min later): reduced retention times on the wire grid

COCC(=O)O[C@]1(CCN(C)CCCc2nc3ccccc3[nH]2)CCc2cc(F)ccc2[C@@H]1C(C)C [mibefradil]
Ki for harmaline O-demethylation relative to NNC 55-0396 ([1]; mouse liver microsomes): less than a third that of NNC 55-0396
Ki at 20 min [9]: 290 nM
appearance (sedation) of drug/harmaline mice ([3]; mouse, in vivo): appeared sedated
retention on the inverted grid compared with vehicle/harmaline mice ([3]; mouse, in vivo): worse retention
crossing of the blood–brain-barrier [10]: does not cross the blood–brain-barrier
dose reported to produce severe hypotension (blood pressure): 30 mg/kg
tremor reduction compared to baseline [6]: no effect on tremor
tremor generation reduced compared to the vehicle group [7, 11]: 23.1 ± 3.9%
tremor generation reduced compared to the vehicle group [7, 12]: 20.8 ± 11.5%
maximal dose at which 6/6 mice passed the horizontal wire test ([8]; i.p., tested at 10-min intervals for 1.5 h): 20 mg/kg
dose at which 3/6 failed the horizontal wire test ([8]; mouse, in vivo, ip, 1.5 h): 30 mg/kg
